# The source made the active and inactive calls. The calls are words filed in the database; no cut-off is given here.
# Experiments:
# [1] = test system: MC-38; test: Antitumor activity against mouse MC38 cells implanted in C57BL/6 mouse assessed as tumor growth inhibition at 150 mg/kg, po measured after 14 days; type: functional; settings: MC-38, po, 336 h, time 14 day, read-out: TGI
# [2] = Toxicity in C57BL/6 mouse assessed as effect on AST level at 2000 mg/kg, po observed for 30 days; type: organism-based; settings: in vivo, 720 h, time 30 day
# [3] = Toxicity in C57BL/6 mouse assessed as body weight loss at 2000 mg/kg, po observed for 30 days; settings: in vivo, 720 h
# [4] = AUC (0 to t) in Sprague-Dawley rat at 45 mg/kg, po measured upto 24 hrs by LC-MS analysis; type: ADME, organism-based; set-up: route oral, dose 45 mg/kg, time <=24; settings: in vivo
# In short: (§1)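 Male animals fasted 12 h before dosing. Plasma levels measured by LC-MS, with the prodrug quantified as the parent acid. Mean ± SEM, n = 3.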
# [5] = Toxicity in C57BL/6 mouse assessed as effect on ALT level at 2000 mg/kg, po observed for 30 days; type: organism-based; settings: in vivo, 720 h, time 30 day
# [6] = test system: B16-F10; test: Antitumor activity against mouse B16-F10 cells implanted in C57BL/6 mouse assessed as tumor growth inhibition at 15 mg/kg, po measured after 18 days; type: functional; settings: 432 h, time 18 day, read-out: TGI
# In short: (§2)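 Female C57BL/6J mice, 8 weeks old, injected dorsally with 1 × 10⁶ B16-F10 cells in PBS. Daily oral gavage started the same day (day 1), in 0.5% CMC-Na vehicle. Tumour size and body weight recorded daily, volume = 0.5 × L × W². Sacrifice on day 18, tumours excised and weighed. TGI = (1 − Vt/Vv) × 100.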
# [7] = test system: MC-38; test: Antitumor activity against mouse MC38 cells xenografted in C57BL/6 mouse assessed as reduction in gMDSC cells at 25 mg/kg, po by flow cytometry analysis; type: functional, organism-based
# In short: (§3)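 Tumours taken from PD-L1-humanized mice carrying MC38-hPD-L1 tumours and dosed orally at 5 or 25 mg/kg daily. Tissue digested to single cells, red cells lysed with ACK buffer, Fc blocked. Surface stain 60 min for CD45, CD3, CD4, CD8, CD335, CD11b, Ly6G, Ly6C and F4/80, with a viability dye. Intracellular FOXP3 stain after permeabilization. Mean ± SEM, n = 7−8, one-way ANOVA.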
# [8] = AUC (0 to t) in C57BL/6 mouse at 10 mg/kg, po measured upto 24 hrs by LC-MS analysis; type: ADME, organism-based; set-up: route oral, dose 10 mg/kg, time <=24; settings: in vivo; in short: as §1
# [9] = test system: MC-38; test: Antitumor activity against mouse MC38 cells implanted in C57BL/6 mouse assessed as tumor growth inhibition at 300 mg/kg, po measured after 14 days; type: functional; settings: MC-38, po, 336 h, time 14 day, read-out: TGI
# [10] = test system: MC-38; test: Antitumor activity against mouse MC38 cells xenografted in C57BL/6 mouse assessed as increase in NK cells at 25 mg/kg, po by flow cytometry analysis; type: functional, organism-based; in short: as §3
# [11] = test system: MC-38; test: Antitumor activity against mouse MC38 cells implanted in C57BL/6 mouse assessed as tumor growth inhibition at 300 mg/kg, po measured after 18 days; type: functional; settings: MC-38, po, 432 h, time 18 day, read-out: TGI
# In short: (§4)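 Female C57BL/6J mice, 8 weeks old, injected dorsally with 1 × 10⁶ MC38 cells in PBS. At 50 mm³, randomized to CMC-Na vehicle, 50, 150 or 300 mg/kg by daily oral gavage. Tumours measured every two days, volume = 0.5 × L × W². Sacrifice after 18 days of treatment. TGI = (1 − Vt/Vv) × 100. n = 8−10.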
# [12] = Tmax in C57BL/6 mouse at 10 mg/kg, po measured upto 24 hrs by LC-MS analysis; type: ADME, organism-based; settings: in vivo
# In short: (§5)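 Male Sprague-Dawley rats or C57BL/6 mice fasted 12 h before dosing, given oral (po) or intravenous (iv) doses. Plasma levels measured by LC-MS. Parameters reported as mean ± SEM, n = 3.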
# [13] = Cmax in Sprague-Dawley rat at 9 mg/kg, iv measured upto 24 hrs by LC-MS analysis; type: ADME, organism-based; set-up: route intravenous, dose 9 mg/kg, time <=24; settings: in vivo; in short: as §1
# [14] = test system: MC-38; test: Antitumor activity against mouse MC38 cells implanted in C57BL/6 mouse assessed as tumor growth inhibition at 150 mg/kg, po measured after 18 days; type: functional; settings: MC-38, po, 432 h, time 18 day, read-out: TGI; in short: as §4
# [15] = test system: B16-F10; test: Antitumor activity against mouse B16-F10 cells implanted in C57BL/6 mouse assessed as tumor weight at 15 mg/kg, po measured after 18 days (reference value: 1.76 gm); type: functional; settings: time 18 day; in short: as §2
# [16] = Tmax in C57BL/6 mouse at 2 mg/kg, iv measured upto 24 hrs by LC-MS analysis; type: ADME, organism-based; settings: in vivo; in short: as §5
# [17] = test system: B16-F10; test: Antitumor activity against mouse B16-F10 cells implanted in C57BL/6 mouse assessed as tumor weight at 45 mg/kg, po measured after 18 days (reference value: 1.76 gm); type: functional; settings: time 18 day; in short: as §2
# [18] = Tmax in Sprague-Dawley rat at 45 mg/kg, po measured upto 24 hrs by LC-MS analysis; type: ADME, organism-based; settings: in vivo; in short: as §5
# [19] = molecular target: Programmed cell death protein 1/Programmed cell death 1 ligand 1 (Homo sapiens, UniProt Q9NZQ7); test: Inhibition of human PD-1/PD-L1 interaction assessed as blockade activity incubated for 15 mins by HTRF assay; type: protein-complex assay
# Chain of Programmed cell death protein 1/Programmed cell death 1 ligand 1 (Q15116 whole entry): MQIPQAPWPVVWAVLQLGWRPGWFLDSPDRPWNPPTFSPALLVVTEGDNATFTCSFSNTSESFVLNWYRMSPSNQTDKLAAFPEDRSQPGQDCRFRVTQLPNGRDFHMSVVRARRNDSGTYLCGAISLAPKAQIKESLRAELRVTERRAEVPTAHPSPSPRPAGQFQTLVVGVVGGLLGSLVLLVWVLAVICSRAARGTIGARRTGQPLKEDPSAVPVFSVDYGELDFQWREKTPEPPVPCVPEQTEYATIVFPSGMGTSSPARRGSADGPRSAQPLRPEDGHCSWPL
# Chain of Programmed cell death protein 1/Programmed cell death 1 ligand 1 (Q9NZQ7 whole entry): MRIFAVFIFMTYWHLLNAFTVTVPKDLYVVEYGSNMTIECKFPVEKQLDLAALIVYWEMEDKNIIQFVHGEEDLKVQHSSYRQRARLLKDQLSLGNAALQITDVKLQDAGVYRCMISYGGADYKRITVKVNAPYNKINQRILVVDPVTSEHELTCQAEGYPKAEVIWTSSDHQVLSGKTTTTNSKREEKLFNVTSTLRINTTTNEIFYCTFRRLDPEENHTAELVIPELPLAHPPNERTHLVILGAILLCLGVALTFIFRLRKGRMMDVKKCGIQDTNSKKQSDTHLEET
# In short: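 Tag1-PD-L1 and Tag2-PD-1 proteins preincubated with compound (0.1 nM to 10 μM, triplicate) 15 min at room temperature, then anti-Tag1-Eu³⁺/anti-Tag2-XL665 added for 2 h at room temperature. Excitation 337 nm, emission 665 and […]. Signal taken as 665/615 ratio ×10 000; IC50 fitted from inhibition rates.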
# [20] = Half life in C57BL/6 mouse at 2 mg/kg, iv measured upto 24 hrs by LC-MS analysis; type: ADME, organism-based; settings: in vivo; in short: as §1
# [21] = test system: MC-38; test: Antitumor activity against mouse MC38 cells xenografted in C57BL/6 mouse assessed as increase in CD3 positive T cells at 25 mg/kg, po by flow cytometry analysis; type: functional, organism-based; in short: as §3
structure (smiles),measurement,setting,value
CCOC(=O)[C@@H](CO)NCc1cc(Cl)c(OCc2cccc(-c3ccccc3)c2Br)cc1OCc1ccc2nonc2c1.Cl,inhibition in vivo at 150 mg/kg,[1],58.2%
same,Activity,[2],Non-Toxic
same,Activity,[3],Non-Toxic
same,AUC(0-t) at 24 h,[4],2.86 µg·h/mL
same,Activity,[5],Non-Toxic
same,inhibition in vivo at 15 mg/kg,[6],45.8%
same,Activity,[7],Active
same,AUC(0-t) at 24 h,[8],0.444 µg·h/mL
same,inhibition in vivo at 300 mg/kg,[9],36.5%
same,Activity,[10],Active
same,inhibition in vivo at 300 mg/kg,[11],48.9%
same,Tmax,[12],1 h
same,Cmax,[13],13 µg/mL
same,inhibition in vivo at 150 mg/kg,[14],55.1%
same,Activity,[15],1.27 g
same,Tmax,[16],4.8 min
same,Activity,[17],0.79 g
same,Tmax,[18],4 h
same,IC50,[19],0.426 µM
same,half-life,[20],2.05 h
same,Activity,[21],Active
